Converted amounts (≈) assume the structure as drawn.
Key:
Escherichia coli [1] = assay: Antimicrobial activity against Escherichia coli DH10B harboring beta-lactamase KPC-2 T237M mutant by agar dilution method; type: functional; conditions: K-12 DH10B
In short: (§1)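 LB agar dilution MICs followed CLSI criteria, with inocula applied by Steers replicator. […] Piperacillin-tazobactam was tested at an 8:1 ratio. Wild-type and mutant blaKPC-2 were carried on pBC SK(+), or wild type on pBR322-catI, in E. coli DH10B.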

Escherichia coli [2] = assay: Antimicrobial activity against Escherichia coli DH10B harboring beta-lactamase KPC-2 T237N mutant by agar dilution method; type: functional; conditions: K-12 DH10B; in short: as §1
Escherichia coli [3] = assay: Antimicrobial activity against Escherichia coli DH10B harboring beta-lactamase KPC-2 T237R mutant by agar dilution method; type: functional; conditions: K-12 DH10B; in short: as §1
Escherichia coli [4] = assay: Antimicrobial activity against Escherichia coli DH10B harboring beta-lactamase KPC-2 T237E mutant by agar dilution method; type: functional; conditions: K-12 DH10B; in short: as §1
Escherichia coli [5] = assay: Antimicrobial activity against Escherichia coli DH10B harboring beta-lactamase KPC-2 T237F mutant by agar dilution method; type: functional; conditions: K-12 DH10B; in short: as §1
Klebsiella pneumoniae [6] = assay: Antimicrobial activity against Klebsiella pneumoniae 1534 expressing beta-lactamase KPC-2 by agar dilution method; type: functional
In short: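 MICs were determined by LB agar dilution following CLSI criteria, with a Steers replicator. […] Piperacillin-tazobactam was kept at an 8:1 ratio.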

Escherichia coli [7] = assay: Antimicrobial activity against Escherichia coli DH10B harboring beta-lactamase KPC-2 T237Y mutant by agar dilution method; type: functional; conditions: K-12 DH10B; in short: as §1
Escherichia coli [8] = assay: Antimicrobial activity against Escherichia coli DH10B by agar dilution method; type: functional; conditions: K-12 DH10B; in short: as §1
Escherichia coli [9] = assay: Antimicrobial activity against Escherichia coli DH10B harboring beta-lactamase KPC-2 T237L mutant by agar dilution method; type: functional; conditions: K-12 DH10B; in short: as §1
Escherichia coli [10] = assay: Antimicrobial activity against Escherichia coli DH10B harboring beta-lactamase KPC-2 T237A mutant by agar dilution method; type: functional; conditions: K-12 DH10B; in short: as §1
Escherichia coli [11] = assay: Antimicrobial activity against Escherichia coli DH10B harboring plasmid […] by agar dilution method; type: functional; conditions: K-12 DH10B; in short: as §1
Escherichia coli [12] = assay: Antimicrobial activity against Escherichia coli DH10B harboring beta-lactamase KPC-2 T237C mutant by agar dilution method; type: functional; conditions: K-12 DH10B; in short: as §1
Escherichia coli [13] = assay: Antimicrobial activity against Escherichia coli DH10B harboring beta-lactamase KPC-2 T237K mutant by agar dilution method; type: functional; conditions: K-12 DH10B; in short: as §1
Escherichia coli [14] = assay: Antimicrobial activity against Escherichia coli DH10B harboring beta-lactamase KPC-2 T237P mutant by agar dilution method; type: functional; conditions: K-12 DH10B; in short: as §1
Escherichia coli [15] = assay: Antimicrobial activity against Escherichia coli DH10B harboring beta-lactamase KPC-2 T237W mutant by agar dilution method; type: functional; conditions: K-12 DH10B; in short: as §1
Escherichia coli [16] = assay: Antimicrobial activity against Escherichia coli DH10B harboring beta-lactamase KPC-2 T237H mutant by agar dilution method; type: functional; conditions: K-12 DH10B; in short: as §1
Escherichia coli [17] = assay: Antimicrobial activity against Escherichia coli DH10B harboring beta-lactamase KPC-2 T237S mutant by agar dilution method; type: functional; conditions: K-12 DH10B; in short: as §1
Escherichia coli [18] = assay: Antimicrobial activity against Escherichia coli DH10B harboring plasmid pBR322-catI carrying beta-lactamase KPC-2 by agar dilution method; type: functional; conditions: K-12 DH10B; in short: as §1
Escherichia coli [19] = assay: Antimicrobial activity against Escherichia coli DH10B harboring plasmid pBC SK(+) carrying wild type beta-lactamase KPC-2 by agar dilution method; type: functional; conditions: K-12 DH10B; in short: as §1
Escherichia coli [20] = assay: Antimicrobial activity against Escherichia coli DH10B harboring beta-lactamase KPC-2 T237I mutant by agar dilution method; type: functional; conditions: K-12 DH10B; in short: as §1
Escherichia coli [21] = assay: Antimicrobial activity against Escherichia coli DH10B harboring beta-lactamase KPC-2 T237D mutant by agar dilution method; type: functional; conditions: K-12 DH10B; in short: as §1
Escherichia coli [22] = assay: Antimicrobial activity against Escherichia coli DH10B harboring beta-lactamase KPC-2 T237Q mutant by agar dilution method; type: functional; conditions: K-12 DH10B; in short: as §1
Escherichia coli [23] = assay: Antimicrobial activity against Escherichia coli DH10B harboring beta-lactamase KPC-2 T237V mutant by agar dilution method; type: functional; conditions: K-12 DH10B; in short: as §1
Escherichia coli [24] = assay: Antimicrobial activity against Escherichia coli DH10B harboring beta-lactamase KPC-2 T237G mutant by agar dilution method; type: functional; conditions: K-12 DH10B; in short: as §1
Klebsiella pneumoniae [25] = assay: Selectivity index, Ratio of Kcat/Km for Klebsiella pneumoniae 1534 beta-lactamase KPC-2 T237S mutant to ratio of Kcat/Km for Klebsiella pneumoniae 1534 beta-lactamase KPC-2 by spectrophotometric analysis
In short: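 Kinetics used purified enzymes in 10 mM PBS, pH 7.4, room temperature, with 10 nM enzyme and substrate in excess. Km and Vmax came from a Michaelis-Menten fit. kcat/Km of the variant was compared with wild type as ΔΔG = −RT ln of the kcat/Km ratio.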

Klebsiella pneumoniae [26] = assay: Activity of Klebsiella pneumoniae 1534 beta-lactamase KPC-2 T237S mutant by spectrophotometric analysis
In short: (§2)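 Purified KPC-2 variant enzymes (periplasmic lysate from E. coli, preparative isoelectric focusing). Hydrolysis followed by diode-array spectrophotometry in 10 mM PBS, pH 7.4, room temperature. Enzyme at 10 nM with substrate in molar excess for pseudo-first-order conditions. Vmax and Km came from a nonlinear least-squares Michaelis-Menten fit.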

Klebsiella pneumoniae [27] = assay: Activity of Klebsiella pneumoniae 1534 beta-lactamase KPC-2 T237A mutant by spectrophotometric analysis; in short: as §2
Klebsiella pneumoniae [28] = assay: Ratio of Kcat/Km for Klebsiella pneumoniae 1534 beta-lactamase KPC-2 T237S mutant by spectrophotometric analysis; in short: as §2
Klebsiella pneumoniae [29] = assay: Ratio of Kcat/Km for Klebsiella pneumoniae 1534 beta-lactamase KPC-2 T237A mutant by spectrophotometric analysis; in short: as §2
[30] = Inhibition of Klebsiella pneumoniae 1534 beta-lactamase KPC-2 T237S mutant by competitive assay
In short: (§3)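 Direct competition assay at steady state with purified enzyme at 10 nM. Inhibitor was varied from 5 μM to 5 mM, with nitrocefin 100 μM final as reporter substrate. 1/v0 was plotted against [I], and Ki(observed) was taken as y-intercept divided by slope. This was corrected by 1 + [S]/Km(nitrocefin).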

Klebsiella pneumoniae [31] = assay: Ratio of Ki for Klebsiella pneumoniae 1534 beta-lactamase KPC-2 T237A mutant to Ki for wild type Klebsiella pneumoniae beta-lactamase KPC-2 by competitive assay
[32] = Inhibition of Klebsiella pneumoniae 1534 beta-lactamase KPC-2 T237A mutant by competitive assay; in short: as §3
Klebsiella pneumoniae [33] = assay: Ratio of Ki for Klebsiella pneumoniae 1534 beta-lactamase KPC-2 T237S mutant to Ki for Klebsiella pneumoniae wild type beta-lactamase KPC-2 by competitive assay; in short: as §3

Row | Compound | MIC (Escherichia coli [1]) [µg/mL] | MIC (Escherichia coli [2]) [µg/mL] | MIC (Escherichia coli [3]) [µg/mL] | MIC (Escherichia coli [4]) [µg/mL] | MIC (Escherichia coli [5]) [µg/mL] | MIC (Klebsiella pneumoniae [6]) [µg/mL] | MIC (Escherichia coli [7]) [µg/mL] | MIC (Escherichia coli [8]) [µg/mL] | MIC (Escherichia coli [9]) [µg/mL] | MIC (Escherichia coli [10]) [µg/mL] | MIC (Escherichia coli [11]) [µg/mL] | MIC (Escherichia coli [12]) [µg/mL] | MIC (Escherichia coli [13]) [µg/mL] | MIC (Escherichia coli [14]) [µg/mL] | MIC (Escherichia coli [15]) [µg/mL] | MIC (Escherichia coli [16]) [µg/mL] | MIC (Escherichia coli [17]) [µg/mL] | MIC (Escherichia coli [18]) [µg/mL] | MIC (Escherichia coli [19]) [µg/mL] | MIC (Escherichia coli [20]) [µg/mL] | further results
1 | C[C@@H](O)[C@H]1C(=O)N2C(C(=O)O)=C(S[C@@H]3CN[C@H](C(=O)Nc4cccc(C(=O)O)c4)C3)[C@H](C)[C@H]12 | 0.06 (≈ 0.126 µM) | 0.06 (≈ 0.126 µM) | 0.06 (≈ 0.126 µM) | 0.06 (≈ 0.126 µM) | 0.06 (≈ 0.126 µM) | 8 (≈ 16.8 µM) | 0.06 (≈ 0.126 µM) | 0.06 (≈ 0.126 µM) | 0.06 (≈ 0.126 µM) | 0.06 (≈ 0.126 µM) | 0.06 (≈ 0.126 µM) | 0.06 (≈ 0.126 µM) | 0.06 (≈ 0.126 µM) | 0.06 (≈ 0.126 µM) | 0.06 (≈ 0.126 µM) | 0.06 (≈ 0.126 µM) | 0.5 (≈ 1.05 µM) | 2 (≈ 4.21 µM) | 0.25 (≈ 0.526 µM) | 0.06 (≈ 0.126 µM) | MIC (Escherichia coli [21]): 0.06 µg/mL (≈ 0.126 µM); MIC (Escherichia coli [22]): 0.06 µg/mL (≈ 0.126 µM); MIC (Escherichia coli [23]): 0.06 µg/mL (≈ 0.126 µM); MIC (Escherichia coli [24]): 0.06 µg/mL (≈ 0.126 µM)
2 | CO/N=C(\C(=O)N[C@@H]1C(=O)N2C(C(=O)O)=C(COC(C)=O)CS[C@H]12)c1csc(N)n1 [CEFOTAXIME] | 0.06 (≈ 0.132 µM) | 0.06 (≈ 0.132 µM) | 0.06 (≈ 0.132 µM) | 0.06 (≈ 0.132 µM) | 0.06 (≈ 0.132 µM) | 16 (≈ 35.1 µM) | 0.06 (≈ 0.132 µM) | 0.06 (≈ 0.132 µM) | 0.06 (≈ 0.132 µM) | 0.06 (≈ 0.132 µM) | 0.06 (≈ 0.132 µM) | 0.06 (≈ 0.132 µM) | 0.06 (≈ 0.132 µM) | 0.06 (≈ 0.132 µM) | 0.06 (≈ 0.132 µM) | 0.06 (≈ 0.132 µM) | 1 (≈ 2.2 µM) | 8 (≈ 17.6 µM) | 2 (≈ 4.39 µM) | 0.06 (≈ 0.132 µM) | fold change (FC) (Klebsiella pneumoniae [25]): 2.7; Km (Klebsiella pneumoniae [26]): 168 µM; kcat (Klebsiella pneumoniae [26]): 43 s⁻¹; kcat (Klebsiella pneumoniae [27]): < 0.1 s⁻¹; MIC (Escherichia coli [21]): 0.125 µg/mL (≈ 0.274 µM); MIC (Escherichia coli [22]): 0.06 µg/mL (≈ 0.132 µM); kcat/Km (Klebsiella pneumoniae [28]): 260000 M⁻¹ s⁻¹; MIC (Escherichia coli [23]): 0.06 µg/mL (≈ 0.132 µM); MIC (Escherichia coli [24]): 0.06 µg/mL (≈ 0.132 µM)
3 | CC(=O)OCC1=C(C(=O)O)N2C(=O)[C@@H](NC(=O)Cc3cccs3)[C@H]2SC1 [CEPHALOTHIN] | 16 (≈ 40.4 µM) | 4 (≈ 10.1 µM) | 4 (≈ 10.1 µM) | 4 (≈ 10.1 µM) | 4 (≈ 10.1 µM) | 1020 (≈ 2580 µM) | 16 (≈ 40.4 µM) | 4 (≈ 10.1 µM) | 8 (≈ 20.2 µM) | 32 (≈ 80.7 µM) | 4 (≈ 10.1 µM) | 4 (≈ 10.1 µM) | 4 (≈ 10.1 µM) | 2 (≈ 5.04 µM) | 32 (≈ 80.7 µM) | 16 (≈ 40.4 µM) | 256 (≈ 646 µM) | 512 (≈ 1290 µM) | 256 (≈ 646 µM) | 4 (≈ 10.1 µM) | fold change (FC) (Klebsiella pneumoniae [25]): 2.7; Km (Klebsiella pneumoniae [26]): 18 µM; kcat (Klebsiella pneumoniae [26]): 65 s⁻¹; Km (Klebsiella pneumoniae [27]): 30 µM; kcat (Klebsiella pneumoniae [27]): 26 s⁻¹; MIC (Escherichia coli [21]): 4 µg/mL (≈ 10.1 µM); MIC (Escherichia coli [22]): 16 µg/mL (≈ 40.4 µM); kcat/Km (Klebsiella pneumoniae [28]): 3.6e+06 M⁻¹ s⁻¹; kcat/Km (Klebsiella pneumoniae [29]): 900000 M⁻¹ s⁻¹; MIC (Escherichia coli [23]): 8 µg/mL (≈ 20.2 µM); MIC (Escherichia coli [24]): 4 µg/mL (≈ 10.1 µM)
4 | O=C(O)[C@H]1/C(=C/CO)O[C@@H]2CC(=O)N21 [CLAVULANIC ACID] |  |  |  |  |  |  |  |  |  |  |  |  |  |  |  |  |  |  |  |  | Ki [30]: 13 µM; fold change (FC) (Klebsiella pneumoniae [31]): 5; Ki [32]: 55 µM; fold change (FC) (Klebsiella pneumoniae [33]): 1.7
5 | C[C@@H](O)[C@H]1C(=O)N2C(C(=O)O)=C(S[C@@H]3CN[C@H](CNS(N)(=O)=O)C3)[C@H](C)[C@H]12 [DORIPENEM] | 0.06 (≈ 0.143 µM) | 0.06 (≈ 0.143 µM) | 0.06 (≈ 0.143 µM) | 0.06 (≈ 0.143 µM) | 0.06 (≈ 0.143 µM) | 4 (≈ 9.51 µM) | 0.06 (≈ 0.143 µM) | 0.06 (≈ 0.143 µM) | 0.06 (≈ 0.143 µM) | 0.06 (≈ 0.143 µM) | 0.06 (≈ 0.143 µM) | 0.06 (≈ 0.143 µM) | 0.06 (≈ 0.143 µM) | 0.06 (≈ 0.143 µM) | 0.06 (≈ 0.143 µM) | 0.06 (≈ 0.143 µM) | 0.25 (≈ 0.595 µM) | 4 (≈ 9.51 µM) | 0.25 (≈ 0.595 µM) | 0.06 (≈ 0.143 µM) | MIC (Escherichia coli [21]): 0.06 µg/mL (≈ 0.143 µM); MIC (Escherichia coli [22]): 0.06 µg/mL (≈ 0.143 µM); MIC (Escherichia coli [23]): 0.06 µg/mL (≈ 0.143 µM); MIC (Escherichia coli [24]): 0.06 µg/mL (≈ 0.143 µM)
